One series addresses Cholinesterase (Equus caballus, UniProt P81908). In words: Inhibition of equine serum BChE using butyrylthiocholine iodide as substrate preincubated for 20 mins followed by substrate addition measured for 5 mins by spectrophotometric Ellman's method. The procedure, abridged: (§1)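 BChE from equine serum (13 U/mg), Ellman spectrophotometric method run in 96-well format. Seven inhibitor concentrations, 10^-4 to 10^-10 M, each in triplicate. IC50 from non-linear regression of response against log(concentration). […] Mean of three independent experiments.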
Background: In Ellman's method for cholinesterases, released thiocholine reacts with DTNB.

The target of the next series is Acetylcholinesterase (Electrophorus electricus, UniProt O42275). The experiment in a line: Inhibition of electric eel AChE using acetylthiocholine iodide as substrate preincubated for 20 mins followed by substrate addition measured for 5 mins by spectrophotometric Ellman's method.
Chain of Acetylcholinesterase (O42275 whole entry): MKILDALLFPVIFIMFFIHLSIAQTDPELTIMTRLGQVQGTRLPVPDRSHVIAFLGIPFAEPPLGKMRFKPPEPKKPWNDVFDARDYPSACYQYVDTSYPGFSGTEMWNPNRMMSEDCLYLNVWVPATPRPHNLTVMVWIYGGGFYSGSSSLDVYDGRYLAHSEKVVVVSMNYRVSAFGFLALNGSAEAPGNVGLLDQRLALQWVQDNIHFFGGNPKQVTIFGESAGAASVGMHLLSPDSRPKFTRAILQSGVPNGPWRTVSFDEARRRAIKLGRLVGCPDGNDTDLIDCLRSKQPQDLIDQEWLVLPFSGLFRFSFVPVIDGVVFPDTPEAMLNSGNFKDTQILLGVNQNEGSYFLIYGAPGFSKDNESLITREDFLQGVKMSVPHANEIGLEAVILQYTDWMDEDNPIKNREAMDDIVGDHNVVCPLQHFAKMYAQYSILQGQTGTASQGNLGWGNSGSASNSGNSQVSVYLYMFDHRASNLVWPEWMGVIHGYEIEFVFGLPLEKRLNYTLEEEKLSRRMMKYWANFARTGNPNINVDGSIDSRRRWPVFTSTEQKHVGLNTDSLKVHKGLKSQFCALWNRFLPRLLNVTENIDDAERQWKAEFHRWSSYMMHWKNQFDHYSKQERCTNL
For series [1], the target named is T1, Amine oxidase [flavin-containing] B (Homo sapiens, UniProt P27338).
T1 sequence (P27338 whole entry): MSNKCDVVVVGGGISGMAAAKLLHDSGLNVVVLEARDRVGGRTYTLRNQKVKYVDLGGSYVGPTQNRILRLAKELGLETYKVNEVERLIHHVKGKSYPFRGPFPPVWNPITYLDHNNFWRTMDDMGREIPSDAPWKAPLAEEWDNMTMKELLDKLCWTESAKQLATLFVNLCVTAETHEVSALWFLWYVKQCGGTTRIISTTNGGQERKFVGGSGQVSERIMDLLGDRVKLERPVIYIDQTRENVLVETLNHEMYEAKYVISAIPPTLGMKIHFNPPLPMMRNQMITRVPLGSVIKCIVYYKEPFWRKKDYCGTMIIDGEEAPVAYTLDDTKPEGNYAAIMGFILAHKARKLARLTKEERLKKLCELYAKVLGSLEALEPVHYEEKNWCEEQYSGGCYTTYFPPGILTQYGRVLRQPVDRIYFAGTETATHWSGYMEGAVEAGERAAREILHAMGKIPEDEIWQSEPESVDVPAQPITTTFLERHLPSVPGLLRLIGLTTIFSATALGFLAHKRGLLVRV
In words: Inhibition of human recombinant MAOB expressed in microsomes of baculovirus-infected insect cell using kynuramine as substrate preincubated for 20 mins followed by protein addition measured after 30 mins by fluorescence assay.

Series [2] deals with T2, Amine oxidase [flavin-containing] A (Homo sapiens, UniProt P21397).
T2 sequence (P21397 whole entry): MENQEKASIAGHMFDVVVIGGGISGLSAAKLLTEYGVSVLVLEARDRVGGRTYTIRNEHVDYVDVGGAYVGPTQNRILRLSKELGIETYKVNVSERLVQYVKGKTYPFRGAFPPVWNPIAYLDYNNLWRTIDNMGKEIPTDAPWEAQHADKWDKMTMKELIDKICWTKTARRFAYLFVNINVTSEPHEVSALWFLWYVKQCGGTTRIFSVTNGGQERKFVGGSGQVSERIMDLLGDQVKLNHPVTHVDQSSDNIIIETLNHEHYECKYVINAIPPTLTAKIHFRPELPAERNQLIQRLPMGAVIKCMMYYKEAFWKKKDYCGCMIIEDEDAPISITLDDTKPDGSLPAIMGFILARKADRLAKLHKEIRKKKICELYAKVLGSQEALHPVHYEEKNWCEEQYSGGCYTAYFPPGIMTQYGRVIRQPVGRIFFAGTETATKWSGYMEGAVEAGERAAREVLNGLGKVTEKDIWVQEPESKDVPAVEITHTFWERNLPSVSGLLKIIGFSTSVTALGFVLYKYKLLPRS
In words: Inhibition of human recombinant MAOA expressed in microsomes of baculovirus-infected insect cell using kynuramine as substrate preincubated for 20 mins followed by protein addition measured after 30 mins by fluorescence assay. The procedure, abridged:
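Recombinant human MAO A (baculovirus-infected insect cell microsomes) with kynuramine substrate; inhibitor preincubated 20 min at 37 °C, enzyme then added and incubated 30 min more. Fluorescence at ex/em 320/400 nm. Triplicates, three independent experiments.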

A further series is filed under the species Homo sapiens. The experiment in a line: Selectivity index, ratio of IC50 for human recombinant MAOA to IC50 for human recombinant MAOB.
Series [3] concerns the target Cholinesterase (Equus caballus) (UniProt P81908). The experiment in a line: Inhibition of equine serum BChE at 10 uM using butyrylthiocholine iodide as substrate preincubated for 20 mins followed by substrate addition measured for 5 mins by spectrophotometric Ellman's method relative to control. The essentials:
as §1

For series [4], the system named is SH-SY5Y. In words: Neuroprotective activity against H2O2-induced oxidative injury in human SH-SY5Y cells assessed as increase in cell viability at 1 to 10 uM after 24 hrs by MTT assay. The class given is functional, cell-based. The essentials: (§2)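 SH-SY5Y cells incubated 24 h with compound at 1 or 10 µM together with H2O2 300 µM, oligomycin-A 10 µM or rotenone 20 µM. Viability by MTT, as % of cells given neither insult nor compound. Triplicates, three repeats; mean ± SD; two-way ANOVA with Bonferroni post hoc test.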
Background: Tetrazolium dyes change colour on reduction, which living cells bring about.

Series [5] relates to SH-SY5Y. The experiment in a line: Neuroprotective activity against rotenone-induced oxidative injury in human SH-SY5Y cells assessed as increase in cell viability at 1 uM after 24 hrs by MTT assay. The class given is functional, cell-based. The essentials:
as §2

Series [6] can be described thus: Lipophilicity index, Log K of the compound at 1 mM by RP-HPLC method. The class given is physicochemical. The following applies: 1000 µM.
Series [7] has as its system SH-SY5Y. The experiment in a line: Neuroprotective activity against oligomycin-A-induced oxidative injury in human SH-SY5Y cells assessed as increase in cell viability at 10 uM after 24 hrs by MTT assay. The class given is functional, cell-based. The essentials:
as §2

The test system of series [8] is SH-SY5Y. The experiment in a line: Cytotoxicity against human SH-SY5Y cells assessed as inhibition of cell growth after 24 hrs by MTT assay. The class given is cell-based. The procedure, abridged: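 SH-SY5Y cells exposed 24 h at 37 °C to 0.1, 1, 5, 10 and 50 µM; viability read by MTT at 570 nm versus untreated cells. […] Means ± SD, n = 3.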
For series [9], the system named is SH-SY5Y. In words: Neuroprotective activity against oligomycin-A-induced oxidative injury in human SH-SY5Y cells assessed as increase in cell viability at 1 uM after 24 hrs by MTT assay. The class given is functional, cell-based. The procedure, abridged: as §2

Calls of active or inactive are those of the source. No cut-off for these calls is given here.

The term IC50 denotes the midpoint of a concentration-inhibition curve. Usually inhibition stands for the relative decrease from the control value, in per cent. Low readings indicate a response near the control, high ones a response far below the control.

Chain of Cholinesterase (P81908 whole entry): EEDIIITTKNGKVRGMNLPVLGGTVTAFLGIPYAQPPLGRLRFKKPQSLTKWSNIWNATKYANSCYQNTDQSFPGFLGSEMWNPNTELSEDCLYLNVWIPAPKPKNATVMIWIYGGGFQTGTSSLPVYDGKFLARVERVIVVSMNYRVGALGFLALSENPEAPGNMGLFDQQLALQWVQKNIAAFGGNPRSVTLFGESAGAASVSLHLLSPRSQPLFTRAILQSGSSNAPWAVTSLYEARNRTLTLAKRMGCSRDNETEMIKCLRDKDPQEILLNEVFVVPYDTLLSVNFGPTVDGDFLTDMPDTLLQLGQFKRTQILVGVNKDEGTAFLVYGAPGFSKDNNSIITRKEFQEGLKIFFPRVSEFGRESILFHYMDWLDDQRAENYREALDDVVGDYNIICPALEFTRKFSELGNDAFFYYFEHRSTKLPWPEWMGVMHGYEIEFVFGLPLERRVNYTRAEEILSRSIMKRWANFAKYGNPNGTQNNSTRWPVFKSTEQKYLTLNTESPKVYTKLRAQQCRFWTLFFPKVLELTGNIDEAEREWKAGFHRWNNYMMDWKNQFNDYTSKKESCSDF
Chain of Cholinesterase (Equus caballus) (P81908 whole entry): as above

For `Cc1c(C)c2ccc(OC3CCN(CCc4ccccc4)CC3)cc2oc1=O`, the half-inhibitory concentration (IC50) amounted to 1770 nM on Cholinesterase, 1650 nM against Acetylcholinesterase, 2490 nM in series [1] and 12400 nM in [2].

In the case of `Cc1c(C)c2ccc(OCC3CCCN(Cc4ccc(C#N)cc4)C3)cc2oc1=O` (racemic), in the series filed under Homo sapiens, the Ratio IC50 was determined as 133. Also, the IC50 on Acetylcholinesterase is 2800 nM; in series [1], 34 nM; in series [2], 4510 nM. The inhibition in series [3] stood at 36%.

Regarding `Cc1c(C)c2ccc(OC3CCN(C)CC3)cc2oc1=O`, the values for the half-inhibitory concentration (IC50) (against Acetylcholinesterase; in [1]; in [2]) were 1300 nM, 274 nM and 11700 nM, respectively. This compound also displayed an inhibition in series [3] of 11%.

With `Cc1c(C)c2ccc(OCC3CCCN(Cc4ccc(F)cc4)C3)cc2oc1=O` (racemic), the IC50 was determined as 3690 nM at Cholinesterase, 1460 nM against Acetylcholinesterase, 163 nM in series [1] and 1110 nM in [2]. Further, the outcome in the series on SH-SY5Y [4] and with SH-SY5Y [5] was Active.

For `Cc1c(C)c2ccc(OCC3CCCN(Cc4cccc(Br)c4)C3)cc2oc1=O` (single isomer, unassigned; (+)) [listing 1 of 2 here], the values for the IC50 (on Acetylcholinesterase; in [1]; in series [2]) were 3230 nM, 26 nM and 540 nM, respectively.

On to `CCCCN1CCC(Oc2ccc3c(C)c(C)c(=O)oc3c2)CC1`, for which the IC50 against Acetylcholinesterase stood at 990 nM; in series [1], 1410 nM; in [2], 23900 nM. This compound also displayed an inhibition in series [3] of 35%.

On to `Cc1c(C)c2ccc(OCC3CCCN(Cc4cccc(Br)c4)C3)cc2oc1=O` (single isomer, unassigned; (-)) [listing 1 of 2 here], for which the IC50 on Acetylcholinesterase worked out at 1720 nM; in [1] it was 196 nM; in series [2] it was 1110 nM.

In [3], `Cc1c(C)c2ccc(OCC3CCCN(Cc4cccc(Br)c4)C3)cc2oc1=O` (single isomer, unassigned; (-)) [listing 2 of 2 here] showed an inhibition of 26%.

With `Cc1c(C)c2ccc(OC3CCN(Cc4ccc(C#N)cc4)CC3)cc2oc1=O`, in the series listed under Homo sapiens, the Ratio IC50 is 2. In addition, the IC50 is 970 nM against Acetylcholinesterase, 656 nM in series [1] and 1290 nM in series [2]. This compound yielded an inhibition in [3] of 48%.

For the compound `CN(Cc1ccccc1)Cc1ccc(COc2ccc3c(CO)cc(=O)oc3c2)cc1`, the “log K” value in series [6] was found to be 1.87.

Consider `COc1ccc(CN2CCCC(COc3ccc4c(C)c(C)c(=O)oc4c3)C2)cc1OC` (racemic), for which the IC50 at Cholinesterase turned out to be 6040 nM; at Acetylcholinesterase it was 2210 nM; in series [1] it was 90 nM; in the series with SH-SY5Y [8], 10000 nM; in series [2] it was 1720 nM. Besides, the outcome in the series on SH-SY5Y [7] and in the series on SH-SY5Y [9] was inactive.

Take `Cc1c(C)c2ccc(OCCCCN3CCc4ccccc4C3)cc2oc1=O`: the IC50 at Cholinesterase came out at 2610 nM; on Acetylcholinesterase, 1150 nM; in series [1], 612 nM; in series [2] it was 2240 nM.

Turning to `Cc1c(C)c2ccc(OCC3CCN(Cc4ccc(C#N)cc4)CC3)cc2oc1=O`, the IC50 on Acetylcholinesterase was determined as 1810 nM; in series [1], 549 nM; in [2], 10100 nM. The inhibition in series [3] amounted to 27%.

With `Cc1c(C)c2ccc(OC3CCN(CC(=O)c4ccccc4)CC3)cc2oc1=O`, the figures for the IC50 (on Acetylcholinesterase; in series [1]; in series [2]) were 3780 nM, 114 nM and 1960 nM, respectively. In series [3], this compound came in with an inhibition of 45%.

`Cc1c(C)c2ccc(OC3CCN(Cc4ccccc4)CC3)cc2oc1=O`: the IC50 against Cholinesterase came out at 9570 nM; against Acetylcholinesterase, 780 nM; in series [1], 445 nM; in series [2], 3590 nM.

With `Cc1c(C)c2ccc(OCC3CCCN(Cc4ccc(S(C)(=O)=O)cc4)C3)cc2oc1=O` (racemic), the results for the IC50 (on Acetylcholinesterase; in series [1]; in series [2]) were 850 nM, 113 nM and 210 nM, respectively. Moreover, the inhibition in [3] is 10%.

As to `Cc1c(C)c2ccc(OCC3CCCN(Cc4ccccc4)C3)cc2oc1=O` (single isomer, unassigned; (-)), the IC50 worked out at 8080 nM against Cholinesterase, 780 nM against Acetylcholinesterase and 2300 nM in series [2].

For `Cc1c(C)c2ccc(OC3CCN(Cc4ccc(Cl)cc4)CC3)cc2oc1=O`, the Ratio IC50 in the series filed under Homo sapiens worked out at 2. Moreover, the IC50 on Acetylcholinesterase was 1550 nM; in [1] it was 876 nM; in series [2], 1590 nM. In [3], the inhibition stood at 29%.

As for `Cc1c(C)c2ccc(OC3CCN(Cc4cccc(Cl)c4)CC3)cc2oc1=O`, the IC50 at Acetylcholinesterase came to 1080 nM; in series [1], 285 nM; in series [2] it was 870 nM. The inhibition in series [3] stood at 28%.

Regarding `Cc1c(C)c2ccc(OCC3CCCN(Cc4cccc(Cl)c4)C3)cc2oc1=O` (racemic), the IC50 came to 4690 nM on Cholinesterase; 1170 nM against Acetylcholinesterase; 36 nM in series [1]; 13000 nM with SH-SY5Y [8]; 980 nM in series [2]. Further, the result with SH-SY5Y [7] was inactive. In addition, in the series with SH-SY5Y [4], the outcome was Active.

As for `Cc1c(C)c2ccc(OCCCN3CCc4ccccc4C3)cc2oc1=O`, the IC50 against Cholinesterase is 950 nM; at Acetylcholinesterase, 1220 nM; in series [1] it was 298 nM; in series [2], 2680 nM.

With `Cc1c(C)c2ccc(OCC3CCCN(Cc4ccc(Cl)cc4)C3)cc2oc1=O` (racemic), the IC50 on Cholinesterase came out at 5900 nM; against Acetylcholinesterase it was 2890 nM; in [1], 50 nM; in [2], 822 nM.

Regarding `Cc1c(C)c2ccc(OCC3CCCN(Cc4ccccc4)C3)cc2oc1=O` (stereo in doubt; (+)-5b), the IC50 was 2910 nM on Cholinesterase, 1800 nM against Acetylcholinesterase and 3840 nM in [2].

For the compound `Cc1c(C)c2ccc(OCC3CCN(C)CC3)cc2oc1=O`, the IC50 against Acetylcholinesterase is 680 nM; in series [1], 297 nM; in series [2] it was 16600 nM. Moreover, the inhibition in series [3] is 14%.

Take `Cc1c(C)c2ccc(OCC3CCCN(Cc4cccc(Br)c4)C3)cc2oc1=O` (single isomer, unassigned; (+)) [listing 2 of 2 here]: in the series filed under Homo sapiens, the Ratio IC50 came out at 21. In [3], this compound had an inhibition of 36%.

As to `Cc1c(C)c2ccc(OCC3CCN(Cc4cccc(Cl)c4)CC3)cc2oc1=O`, the IC50 on Cholinesterase amounted to 6070 nM; at Acetylcholinesterase, 1030 nM; in series [1] it was 89 nM; in series [2], 700 nM. Besides, in the series with SH-SY5Y [9], the outcome was inactive.
